For one assay, the target named is KEAP1-BRD4BD2 (Homo sapiens, UniProt O60885+Q14145). Nature of the assay: KEAP1-BRD4BD2 dimerization TR-FRET assay. It counts as biochemical. In outline: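 TR-FRET mix: 200 nM biotinylated human BRD4BD2, 200 nM Alexa Fluor 647-labelled human KEAP1 (residues 321–609, insect-cell expressed, SpyCatcher-labelled) and 2 nM Eu-streptavidin. Buffer was 50 mM Tris pH 8.0, 200 mM NaCl, 0.1% Pluronic F-68, 0.5% BSA and 1 mM TCEP; compound was titrated. After 15 min at room temperature, excitation was 337 nm and the 665/620 nm ratio was read over thirty 200-s cycles. Mean ± SD of ≥3 technical replicates; two independent experiments.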
Sequence of KEAP1-BRD4BD2 (Q14145 321-609 limits assumed, other chains not shown): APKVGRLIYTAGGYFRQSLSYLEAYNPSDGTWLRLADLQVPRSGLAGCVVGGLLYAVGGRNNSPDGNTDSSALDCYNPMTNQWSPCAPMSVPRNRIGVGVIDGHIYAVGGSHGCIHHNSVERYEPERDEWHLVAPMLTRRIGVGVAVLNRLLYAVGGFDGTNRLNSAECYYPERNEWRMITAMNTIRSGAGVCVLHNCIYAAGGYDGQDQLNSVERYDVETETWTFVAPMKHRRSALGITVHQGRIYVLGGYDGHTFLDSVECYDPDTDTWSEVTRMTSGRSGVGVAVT
A general note: TR-FRET usually uses a lanthanide donor and a delayed reading to cut background.

The next assay addresses KEAP1 (Homo sapiens, UniProt Q14145). Nature of the assay: Immunoblot of KEAP1 degradation in WT and CRBN−/− MM.1S cells. It counts as cell-based. Conditions: WT MM.1S cells, 4 h. (In western blotting, separated proteins are transferred to a membrane and probed.)
A further assay concerns the target BRD4 (Homo sapiens, UniProt O60885). Put plainly: Immunoblot of BRD4 degradation in MM.1S cells. It counts as cell-based. Conditions: MM.1S cells, 16 h. The method, boiled down: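 MM.1S cells were treated with test compound for 16 h (24 h in the initial screen). For rescue, cells were pretreated 2 h with 10 μM KEAP1 inhibitor, 10 μM JQ1 or 1 μM MLN4924. Lysates in RIPA were BCA-normalised, run on 4–12% gels and blotted to PVDF with IRDye secondaries. BRD4 bands were quantified relative to β-actin. Two independent experiments.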

Sequence of KEAP1 (Q14145 whole entry): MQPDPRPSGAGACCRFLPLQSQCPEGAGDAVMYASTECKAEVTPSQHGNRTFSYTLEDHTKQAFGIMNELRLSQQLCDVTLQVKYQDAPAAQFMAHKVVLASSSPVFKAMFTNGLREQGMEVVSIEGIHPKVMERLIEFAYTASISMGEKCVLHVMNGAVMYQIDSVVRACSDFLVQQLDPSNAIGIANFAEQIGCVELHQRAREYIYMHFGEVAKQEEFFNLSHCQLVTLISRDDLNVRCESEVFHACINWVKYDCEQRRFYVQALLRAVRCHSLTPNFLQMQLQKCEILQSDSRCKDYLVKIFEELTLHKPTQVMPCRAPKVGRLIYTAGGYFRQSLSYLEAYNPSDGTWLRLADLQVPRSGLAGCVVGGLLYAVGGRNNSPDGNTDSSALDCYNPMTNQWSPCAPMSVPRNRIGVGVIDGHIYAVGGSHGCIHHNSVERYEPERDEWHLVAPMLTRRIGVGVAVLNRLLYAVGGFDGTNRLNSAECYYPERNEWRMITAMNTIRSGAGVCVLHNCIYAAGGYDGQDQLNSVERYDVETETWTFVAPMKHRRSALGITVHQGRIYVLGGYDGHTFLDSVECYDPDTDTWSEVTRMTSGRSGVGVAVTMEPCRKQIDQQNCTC

Regarding `COc1cc([C@H](CC(=O)O)c2ccc(C)c(CN3C[C@@H](C)Oc4cc(CCCCCCNC(=O)C[C@@H]5N=C(c6ccc(Cl)cc6)c6c(sc(C)c6C)-n6c(C)nnc65)ccc4S3(=O)=O)c2)cc2nnn(C)c12` [DGY-06–177-pk1, (R)-3-(3-(((R)-7-(6-(2-((S)-4-(4-chlorophenyl)-2,3,9-trimethyl-6H-thieno[3,2-f][1,2,4]triazolo[4,3-a][1,4]diazepin-6-yl)acetamido)hexyl)-4-methyl-1,1-dioxido-3,4-dihydro-2H-benzo[b][1,4,5]oxathiazepin-2-yl)methyl)-4-methylphenyl)-3-(7-methoxy-1-methyl-1H-benzo[d][1,2,3]triazol-5-yl)propanoic acid], the “concentration at which KEAP1-BRD4BD2 dimerization is induced” value at KEAP1-BRD4BD2 was ~ 10 μM. As for `COc1cc([C@@H](CC(=O)O)c2ccc(C)c(CN3C[C@@H](C)Oc4cc(CCCCCCNC(=O)COc5cc6c7c(cccc7c5)C(=O)N(C5CCC(=O)N(C)C5=O)C6=O)ccc4S3(=O)=O)c2)cc2nnn(C)c12` (stereo partly drawn) [NJH-04–202, (3S)-3-(7-methoxy-1-methyl-1H-benzo[d][1,2,3]triazol-5-yl)-3-(4-methyl-3-(((4R)-4-methyl-7-(6-(2-((2-(1-methyl-2,6-dioxopiperidin-3-yl)-1,3-dioxo-2,3-dihydro-1H-benzo[de]isoquinolin-5-yl)oxy)acetamido)hexyl)-1,1-dioxido-3,4-dihydro-2H-benzo[b][1,4,5]oxathiazepin-2-yl)methyl)phenyl)propanoic acid], the “KEAP1 degradation, negative control” value on KEAP1 is “did not induce KEAP1 degradation”. Turning to `COc1cc([C@@H](CC(=O)O)c2ccc(C)c(CN3C[C@@H](C)Oc4cc(CCCCNC(=O)C[C@@H]5N=C(c6ccc(Cl)cc6)c6c(sc(C)c6C)-n6c(C)nnc65)ccc4S3(=O)=O)c2)cc2nnn(C)c12` [NJH-05–138, (S)-3-(3-(((R)-7-(4-(2-((S)-4-(4-chlorophenyl)-2,3,9-trimethyl-6H-thieno[3,2-f][1,2,4]triazolo[4,3-a][1,4]diazepin-6-yl)acetamido)butyl)-4-methyl-1,1-dioxido-3,4-dihydro-2H-benzo[b][1,4,5]oxathiazepin-2-yl)methyl)-4-methylphenyl)-3-(7-methoxy-1-methyl-1H-benzo[d][1,2,3]triazol-5-yl)propanoic acid], the “cellular degradation of BRD4, linker library” value on BRD4 is listed as “showed cellular degradation of BRD4 to a similar level to DGY-06–177-pk2”. With `COc1cc([C@@H](CC(=O)O)c2ccc(C)c(CN3C[C@@H](C)Oc4cc(CCCOCCNC(=O)C[C@@H]5N=C(c6ccc(Cl)cc6)c6c(sc(C)c6C)-n6c(C)nnc65)ccc4S3(=O)=O)c2)cc2nnn(C)c12` [NJH-05–141, (S)-3-(3-(((R)-7-(3-(2-(2-((S)-4-(4-chlorophenyl)-2,3,9-trimethyl-6H-thieno[3,2-f][1,2,4]triazolo[4,3-a][1,4]diazepin-6-yl)acetamido)ethoxy)propyl)-4-methyl-1,1-dioxido-3,4-dihydro-2H-benzo[b][1,4,5]oxathiazepin-2-yl)methyl)-4-methylphenyl)-3-(7-methoxy-1-methyl-1H-benzo[d][1,2,3]triazol-5-yl)propanoic acid], at BRD4, the “cellular degradation of BRD4, linker library” value was “showed cellular degradation of BRD4 to a similar level to DGY-06–177-pk2”.
